In one assay the test system is ASPC1. Put plainly: Cytotoxicity against human AsPC1 cells assessed as growth inhibition after 48 hrs by sulforhodamine B assay. Conditions: ASPC1, 48 h. The format is functional. The essentials: (§1)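 Seeded at (3−5) × 10^3 cells/well. A time-zero plate was TCA-fixed after attachment. Next day, cells got vehicle (0.1% DMSO) or a rising concentration gradient for 48 h, then 10% TCA fixation, 0.4% SRB in 1% AcOH, A515 read. GI50 taken relative to the time-zero absorbance; at least three independent runs, mean ± SD.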
On the technique in general: In SRB staining, fixed cells bind dye roughly in proportion to their protein.

Assay [1] relates to A549. Put plainly: Cytotoxicity against human A549 cells assessed as growth inhibition after 48 hrs by sulforhodamine B assay. The format is functional. The following applies: A549, 48 h. The method in brief:
as §1

Assay [2] in a line: Cytotoxicity against human Hep3B cells assessed as growth inhibition after 48 hrs by sulforhodamine B assay. The format is functional, Hep 3B2. The essentials:
as §1

Another assay concerns PC-3. Put plainly: Cytotoxicity against human PC3 cells assessed as growth inhibition after 48 hrs by sulforhodamine B assay. It is filed as functional. Conditions: PC-3, 48 h. The method in brief: as §1
Assay [3] addresses T1, Tubulin (Sus scrofa) (UniProt P02554+P02550). Put plainly: Inhibition of porcine tubulin polymerization measured every min for 30 mins by spectrophotometric analysis. The format is protein assay. The essentials: (§2)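 Cold porcine tubulin (>99% pure) in G-PEM buffer (80 mM PIPES, 2 mM MgCl2, 0.5 mM EGTA, 1 mM GTP, pH 6.9) with 15% glycerol, with or without compound. Kinetic turbidity at 340 nm, read each minute for 30 min at 37 °C. DMSO control.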

The target of the next assay is Tubulin. Description: Displacement of [3H]-colchicine from tubulin (unknown origin) preincubated with protein for 1 hr followed by [3H]-colchicine addition measured after 3 hrs by scintillation counting analysis. It is filed as protein-complex assay, Homo sapiens. A general note: In a radioligand displacement assay an active substance lowers the binding of a labelled ligand.

For assay [4], the system named is A549. Description: Effect on G2/M phase in human A549 cells after 24 hrs by propidium iodide staining-based flow cytometric analysis. The format is functional, cell-based. The method in brief:
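A549 given the indicated concentration for 24 h, fixed in 75% ethanol overnight at −20 °C, washed in cold PBS, 30 min in phosphate–citric acid buffer pH 7.8 at room temperature. Stained with propidium iodide buffer containing 0.1% Triton X-100 and RNase A; DNA content read on a FACScan.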
(Flow cytometry measures light scatter and fluorescence of single cells or particles in a stream.)

The target in assay [5] is T1, Tubulin (Sus scrofa). Put plainly: Inhibition of porcine tubulin polymerization at 10 uM measured every min for 30 mins by spectrophotometric analysis. The format is protein assay. The essentials: as §2
Assay [6] deals with A549. Description: Induction of microtubule destabilization in human A549 cells at 1 uM after 24 hrs by DAPI staining-based immunofluorescence confocal microscopic analysis. It is filed as cell-based. The essentials: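 A549 seeded sparsely on chamber slides and treated 24 h; cold MeOH fixation (−20 °C, 15 min), blocked with 0.1% Triton X-100 in PBS 30 min at 37 °C. Monoclonal anti-β-tubulin 1 h at 37 °C, then FITC anti-mouse IgG, DAPI nuclear counterstain; confocal imaging.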

The term GI50 denotes the concentration giving 50% growth inhibition. Broadly, the pIC50 is −log10 of the IC50, conventionally taken in molar units. Lower therefore signals a high IC50.

pIC50: −log10 of the molar value. Active and inactive are the calls of the source. The calls are words filed in the database; no cut-off is given here.

T1 sequence (P02550 whole entry, looked up): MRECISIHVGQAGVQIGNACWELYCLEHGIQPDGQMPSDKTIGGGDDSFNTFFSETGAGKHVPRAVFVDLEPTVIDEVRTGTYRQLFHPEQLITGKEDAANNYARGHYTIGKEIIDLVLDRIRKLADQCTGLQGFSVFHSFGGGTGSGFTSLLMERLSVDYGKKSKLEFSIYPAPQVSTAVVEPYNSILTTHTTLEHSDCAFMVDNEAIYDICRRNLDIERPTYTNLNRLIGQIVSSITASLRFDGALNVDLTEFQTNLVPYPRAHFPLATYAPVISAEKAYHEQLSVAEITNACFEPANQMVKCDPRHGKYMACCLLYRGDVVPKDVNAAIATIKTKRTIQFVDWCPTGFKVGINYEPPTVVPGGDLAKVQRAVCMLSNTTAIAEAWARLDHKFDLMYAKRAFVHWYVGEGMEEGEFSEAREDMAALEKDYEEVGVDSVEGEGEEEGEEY
T1 sequence (P02554 whole entry, looked up): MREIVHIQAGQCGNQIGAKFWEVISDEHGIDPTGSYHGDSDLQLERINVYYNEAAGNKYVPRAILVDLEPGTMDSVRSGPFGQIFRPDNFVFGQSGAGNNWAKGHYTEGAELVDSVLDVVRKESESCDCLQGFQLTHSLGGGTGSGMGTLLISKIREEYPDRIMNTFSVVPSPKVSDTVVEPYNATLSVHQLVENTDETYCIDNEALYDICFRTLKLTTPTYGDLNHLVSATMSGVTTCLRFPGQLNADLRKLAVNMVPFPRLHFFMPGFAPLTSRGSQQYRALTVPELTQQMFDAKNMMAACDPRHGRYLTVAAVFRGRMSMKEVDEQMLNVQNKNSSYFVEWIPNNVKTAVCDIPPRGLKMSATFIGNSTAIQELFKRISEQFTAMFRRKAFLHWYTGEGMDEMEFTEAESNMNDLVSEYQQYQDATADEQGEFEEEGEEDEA

Consider `COc1ccc(S(=O)(=O)Nc2ccccc2-c2ccc(F)c(F)c2)cc1`, for which the GI50 in the assay on ASPC1 came out at 280 nM; with A549 [1] it was 300 nM; in assay [2], 150 nM; in the assay on PC-3, 190 nM.
`COc1ccc(S(=O)(=O)Nc2cccnc2Nc2ccc(O)cc2)cc1` [ABT-751]: the concentration for 50% growth inhibition (GI50) in the assay with ASPC1 amounted to 4110 nM; with A549 [1], 5330 nM; in assay [2], 840 nM; with PC-3, 620 nM.
For `COc1ccc(S(=O)(=O)Nc2ccccc2-c2ccc(C#N)c(F)c2)cc1`, the inhibition entry on Tubulin (Sus scrofa) [3] was “Dose-dependent effect”. Further, the negative-log IC50 (pIC50) at Tubulin was 6.17.
As to `COc1ccc(S(=O)(=O)N(CCCl)c2ccccc2-c2ccc(C#N)cc2)cc1`, the GI50 with ASPC1 was determined as 4790 nM; in the assay with A549 [1], 1500 nM; in assay [2] it was 1550 nM; with PC-3 it was 6520 nM.
As for `Cc1ccc(S(=O)(=O)OCC(=O)Nc2ccc(C(=O)O)c(O)c2)cc1`, the outcome in the assay on A549 [4] was inactive.
Regarding `CC[C@]1(O)C[C@H]2CN(CCc3c([nH]c4ccccc34)[C@@](C(=O)OC)(c3cc4c(cc3OC)N(C=O)[C@H]3[C@@](O)(C(=O)OC)[C@H](OC(C)=O)[C@]5(CC)C=CCN6CC[C@]43[C@@H]65)C2)C1`, the inhibition result at Tubulin (Sus scrofa) [5] was “Active”. Besides, the outcome with A549 [6] was Active.

The record behind these values is ChEMBL document CHEMBL3600297, “N-Sulfonyl-aminobiaryls as Antitubulin Agents and Inhibitors of Signal Transducers and Activators of Transcription 3 (STAT3) Signaling” (J Med Chem, 2015).
